Assay outcomes from PubChem.
Hits are enriched below; roughly 3.1% of the tested compounds scored in any of these assays.
A1 inh = caspase 3/7 activation in MEF A1-2A-BIM cells, primary screen, A1 inhibitor project, cell-based, luminescence, HTS. Caspase-Glo 3/7 luminescence, 3 h; percent of clofoctol response, vehicle zero. hit rate 0.066% among 330,000. AID 2462, 2010. caspase activation, % (concentration not given with the values);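 active = over half of replicate activation scores above 10%, or exactly half above 10 with the replicate mean above 10; inconclusive = replicate mean below 10 yet half the replicates above 10; inactive = over half of replicates below 10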
Calb FLC = C. albicans growth inhibition with fluconazole, primary screen, CaCi-2 strain, Alamar Blue fluorescence. C. albicans CaCi-2 + fluconazole, 48 h. growth inhibition, % (no concentration beside the values). hit rate 0.57% among 300,000;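 active = growth inhibition above about 58% in most replicates, limit read from the data, passing the limit was not always enough; inconclusive = exactly half the replicates above a set limit; inactive = most replicates below a set limit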;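 also: all wells also contain fluconazole at 8 µg/ml as a sub-toxic cotreatment; 0% = median of DMSO wells and 100% = median of geldanamycin control wells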
Beta apoptosis = inhibitors of cytokine-induced beta cell apoptosis, primary screen, luminescence. INS-1E cytokine-induced death, ATP luminescence, 48 h; percent of positive-control rescue, neutral wells zero. AID 435005, 2010. protection from apoptosis, % (concentration not given with the values). hit rate 0.8% among 300,000;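 active = Every replicate reaches about 75%, or at least half do and their mean reaches it too, limit read from the data; inconclusive = At least half of replicates reach the limit but their mean does not; inactive = Under half of replicates reach the limit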;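 also: 0% = cytokine-treated negative control wells and 100% = positive control rescue; higher means more ATP so stronger rescue from cytokine killing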
H9c2 TAG inh = inhibitors of triacylglycerol accumulation, primary screen, cell-based, uHTS, fluorescence, H9c2. H9c2 cells, Nile Red lipid (TAG) fluorescence; cells loaded with 200 µM oleic acid. inhibition, % at 12.5 µM. hit rate 0.66% among 230,000;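 active = pattern-corrected inhibition of lipid staining of at least 50% with the nuclear-stain viability signal not falling by more than 50%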;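 also: 0% = DMSO wells and 100% = triacsin C control wells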
CSC inhib = cancer stem cell viability inhibitors, primary screen, luminescence | cancer stem cell-like cells viability | inhibition, % at 7.5 µM | hit rate 1.1% among 300,000; in the data active = inhibition above about 75%; inconclusive = no clear call, values can overlap the other calls; tested in HMLE shEcad cells
T cruzi inh = inhibitors of intracellular T. cruzi growth, primary screen, luminescence, NIH3T3 host cells. T. cruzi beta-gal in NIH3T3, 90 h. inhibition, % (no concentration beside the values). hit rate 1.4% among 300,000;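 active = mean inhibition across valid replicates above about 55%, limit read from the data; inconclusive = mean below that limit but half or more replicates reach it; inactive = mean below it, under half of replicates reach it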;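 also: signal also drops with host cell toxicity which is not excluded here; 0% = plate median of DMSO wells and 100% = zero luminescence signal; higher percent means less beta-gal luminescence so fewer parasites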
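Incubation – ≥90 h infection period, 3 h prior cell attachment · System – NIH/3T3 fibroblasts plus reporter T. cruzi · Doses – compound pinned at 50 nL/well, DMSO · Read-out basis – percent inhibition of parasite-derived β-gal signal · Signal – luminescent β-galactosidase signal after 60 min lysis · Also added – 5000 T. cruzi trypomastigotes/well · Medium – Low-serum DMEM with 2% FBS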
Active calls of the source: *; ? = inconclusive; nt = not tested or not shown; ! = not confirmed by another sample.

SMILES	A1 inh	Calb FLC	Beta apoptosis	H9c2 TAG inh	CSC inhib	T cruzi inh
CC1CCN(c2ccc3c(c2)S(=O)(=O)c2cccc(C(=O)NC4CC4)c2C3=O)CC1	0.7	nt	-1.4	9.8	3.9	nt
COc1ccc2c(c1)c(CC(=O)Nc1nnc(C3CC3)s1)c(C)n2C(=O)c1ccc(Cl)cc1	-0.2	1.3	15.0	24.8	nt	56.7*
COc1ccc(CC(Cc2ccc(OC)c(OC)c2)NC=O)cc1OC	nt	nt	nt	-1.6	nt	nt
CCC(C)n1c(C)nc2c(c1=O)c1nc3ccccc3nc1n2CCC1=CCCCC1 (stereo not given)	0.4	-0.7	10.5	nt	18.4	58.5*
CC1=CC(C)(C)Nc2ccc(OC(=O)CN3C(=O)CCC3=O)cc21	0.0	9.6	nt	nt	nt	55.9*
Cc1nn(-c2ccc(F)cc2)c(Cl)c1C(=O)OC(C)C(=O)N(C)C1CCCCC1 (stereo not given)	0.6	nt	-2.8	-3.5	3.8	nt
CCCCCCCCCCCCCCCCn1cc[n+](CC(C)=O)c1	nt	nt	nt	34.3	nt	nt
CCc1ccc(CN(Cc2cccnc2)C(=O)/C=C/c2ccc(OC)cc2)cc1	0.3	1.6	22.6	nt	0.7	63.6*
CN(Cc1cc([N+](=O)[O-])c2cccnc2c1O)C1CCCCC1	-0.5	1.7	-1.6	nt	-0.4	-21.7
COc1ccc(NC(=O)c2cccc(-c3ccc(O)cc3)c2)cn1	0.0	14.5	8.8	nt	85.6*	-3.2
COc1ccc(N(CC(=O)Nc2ccc(C)cc2)S(=O)(=O)c2c(C)noc2C)cc1	0.0	-2.1	-0.1	nt	-6.3	0.9
CCOc1cccc2sc(N(CCCN(C)C)C(=O)c3ccc(S(=O)(=O)N(C)Cc4ccccc4)cc3)nc12	0.3	-3.9	-1.3	3.3	11.9	21.3
Cc1ccccc1Oc1nc(-c2ccccn2)nc2ccccc12	-0.1	-2.4	87.6*	57.2*	7.7	15.9
CCOC(=O)C1=CN(Cc2cccc(Br)c2)S(=O)(=O)N(CC)C1C (stereo not given)	nt	nt	nt	-2.6	nt	nt
O=[N+]([O-])c1ccc(C[n+]2cc(-c3ccc(Cl)c(Cl)c3)n3c2CCCCC3)cc1	-0.3	0.8	-5.2	3.7	7.1	20.3
COCCN(CC(=O)Nc1cccc(C)c1C)C(=O)C1CCN(S(=O)(=O)c2ccccc2)CC1	nt	nt	nt	-15.1	nt	nt
Cc1ccc(-c2cn(-c3ccccc3)c3[n+]2CCCS3)cc1	0.5	99.2*!	110.9*	-22.7	20.0	43.7
COc1ccc(CCN(Cc2cccs2)S(=O)(=O)c2ccc(S(=O)(=O)N3CCCCCC3)cc2)cc1OC	0.3	-11.6	0.1	0.7	-3.9	10.6
CCCCCCSc1cc(-c2nc3ccc(C)cn3c2NCc2ccccc2)ccc1OC	0.4	-2.1	116.8*	36.0	-7.0	36.7
CC12CCC(C/C1=N\N=C1\NC(=O)/C(=C\c3ccc(Cl)cc3)S1)C2(C)C (stereo not given)	1.9	1.1	5.8	nt	122.1*	32.5
O=C(NC(C(=O)c1ccccc1)c1ccccc1)c1ccccc1 (stereo not given)	nt	nt	nt	-6.3	nt	nt
CC(=O)NN1C(=O)c2ccc3c4c(ccc(c24)C1=O)C(=O)N(NC(C)=O)C3=O	-0.8	2.8	108.3*	nt	41.8	4.6
CCCc1cc(NCc2ccccn2)n2nc(C)c(-c3ccccc3)c2n1	0.5	1.3	49.3	20.9	52.6	54.6*
OC1CCN(c2c3c(nc4cc(-c5cccc(F)c5)nn24)CCCC3)CC1	-0.9	-0.2	nt	nt	nt	11.8
CCCn1nc(C(=O)Nc2ccc3nc(N4CCOCC4)sc3c2)ccc1=O	nt	nt	nt	-36.7	nt	nt
SMILES	A1 inh	Calb FLC	Beta apoptosis	H9c2 TAG inh	CSC inhib	T cruzi inh
O=[N+]([O-])c1ccc(S(=O)(=O)NCC(c2cccnc2)N2CCc3ccccc32)cc1 (stereo not given)	1.8	-1.3	nt	-1.1	1.4	69.6*
CC(C)CC(=O)Nc1ccc(C(=O)COC(=O)Cc2n[nH]c(=O)c3ccccc23)cc1	-0.2	nt	-0.4	6.4	-23.6	nt
Cc1cccc(C=NOCCc2ccccc2)n1	nt	nt	nt	-18.8	nt	nt
c1ccc(CNC2=NCCCCC2)cc1	-0.6	-8.4	0.2	nt	-2.5	-14.4
CCCOC(=O)/C(C(N)=NCc1ccccc1)=C(\O)OCCC	0.1	-0.1	109.4*	-82.4	45.5	33.7
Cc1cccc(N2CCN(C(=O)c3ccc(Cl)c(S(=O)(=O)N4CCc5ccccc5C4)c3)CC2)c1C	0.0	1.4	7.7	nt	14.7	58.9*
CC(=O)c1c(C)[nH]c(C(=O)OCC(=O)Nc2ccc(Cl)cc2[N+](=O)[O-])c1C	-0.7	1.8	112.6*	nt	-3.4	0.6
Cc1ccc(OCCC(=O)OCC(=O)NC(=O)c2ccccc2)cc1	0.3	14.2	-2.3	-8.2	7.5	-10.3
O=C1CN(S(=O)(=O)c2ccc(Cl)cc2)c2ccccc2N1	0.4	2.2	-8.7	2.6	-16.5	4.3
CCN(CC)S(=O)(=O)c1ccc(NC(=O)CCN2C(=O)C3CC=CCC3C2=O)cc1 (stereo not given)	nt	nt	nt	2.9	nt	nt
CCOC(=O)C1CCN(S(=O)(=O)c2cn(C)c(C)n2)CC1	0.0	?	-8.3	14.7	1.8	-29.4
O=S(=O)(N1CCCCC1)N1CCN(CC(O)COc2ccc3cc(Br)ccc3c2)CC1 (stereo not given)	0.8	-6.6	12.1	nt	-13.7	55.1*
COc1ccc(C(C)=O)cc1COC(=O)c1ccc(C)c(S(=O)(=O)N2CCOCC2)c1	0.8	nt	-6.6	-34.4	-5.7	nt
COc1cc(F)c(C2=CC(=O)C[C@H](c3ccc(Cl)cc3)C2)cc1F	0.4	nt	2.2	nt	78.5*	nt
Fc1ccc(COc2ccc(Br)cc2CNCc2ccncc2)cc1	1.9	17.8	-0.2	nt	nt	70.9*
Cc1onc(-c2ccccc2Cl)c1C(=O)N1CCN(S(=O)(=O)c2ccc(F)c(F)c2)CC1	-0.4	-0.7	5.7	-0.8	3.2	19.2
COC(=O)C1=C(C)N(Cc2ccccc2)C(=NCc2cc(OC)c(OC)c(OC)c2)N[C@H]1c1ccccc1	3.7	-20.9	-3.3	nt	2.0	17.5
c1ccc(CNc2ncnc3ccccc23)cc1	-0.4	26.3	38.8	-36.1	0.2	-72.6
CC1(C)CC2CC(C)(CN2C(=O)c2ccc([N+](=O)[O-])cc2[N+](=O)[O-])C1 (stereo not given)	1.5	2.2	-3.0	-3.0	-6.3	97.4*
O=C(NCCN1CCOCC1)c1ccncc1	-0.1	-3.0	-2.8	13.5	-10.3	-0.8
N#C/C(=N/Nc1ccc(OC(F)(F)F)cc1)C(N)=S	-2.1	81.2*	88.4*	-1.7	62.4	-16.1
CCOC(=O)N/N=C\c1ccc([N+](=O)[O-])s1	1.3	10.2	nt	16.9	2.4	24.8
